Laboratory results published in article PMC9260860 (Biochemistry, 2021).

How the values were obtained:
H. pylori cells [1] = assay type: cell-based, Helicobacter pylori
HpAFLDA (jhp0252) = target: T1, HpAFLDA (jhp0252) (Helicobacter pylori, UniProt Q9ZMG8); experiment: Enzymatic assay for HpAFLDA deaminase activity; assay type: biochemical, H. pylori strain J99; conditions: for fold difference of kcat/Km between AFL and adenosine: HpAFLDA, AFL greater than adenosine
T1 sequence (Q9ZMG8 1-409): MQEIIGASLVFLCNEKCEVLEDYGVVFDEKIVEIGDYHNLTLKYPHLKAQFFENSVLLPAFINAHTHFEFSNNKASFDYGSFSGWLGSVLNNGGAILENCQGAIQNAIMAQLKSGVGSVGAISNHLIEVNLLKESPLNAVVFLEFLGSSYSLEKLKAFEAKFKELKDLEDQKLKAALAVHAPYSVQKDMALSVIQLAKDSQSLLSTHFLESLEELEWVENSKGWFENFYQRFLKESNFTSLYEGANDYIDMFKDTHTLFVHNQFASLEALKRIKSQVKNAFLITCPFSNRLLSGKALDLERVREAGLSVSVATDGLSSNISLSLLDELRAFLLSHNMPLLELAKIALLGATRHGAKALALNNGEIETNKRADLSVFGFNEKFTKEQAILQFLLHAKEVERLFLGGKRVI

HpAFLDA = HpAFLDA (Helicobacter pylori, UniProt Q9ZMG8); experiment: HpAFLDA inhibition assay; assay type: biochemical, H. pylori strain J99
H. pylori cells [2] = experiment: Metabolism of AFL and FL by live H. pylori cell mixtures; assay type: cell-based, Helicobacter pylori; conditions: ~10^8 cells in PBS pH 7.0
Procedure, shortened: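 Live cells were taken from overnight cultures and washed twice with PBS. Incubations were started by adding 25 μM AFL or FL to ~10^8 cells in PBS (pH 7.0). Metabolites were extracted with ice-cold acetonitrile/methanol/water (40:40:20) containing 0.1 M formic acid and a deuterated SAM internal standard. Extracts were dried, redissolved in water, and quantified by reversed-phase LC-MS/MS (ESI−, MRM).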

H. pylori = experiment: Metabolite supplementation of the growth medium, effect on H. pylori cell growth; assay type: cell-based, Helicobacter pylori
[3] = tested on: Sav2595, Acel0264, Dr0824, Nis0429; conditions: four enzymes, 30 °C; cited from earlier work
HpMTAN [4] = target: T2, HpMTAN (Helicobacter pylori, UniProt Q9ZMY2); experiment: AFL and FL hydrolysis by HpMTAN; assay type: biochemical
T2 sequence (Q9ZMY2 1-230): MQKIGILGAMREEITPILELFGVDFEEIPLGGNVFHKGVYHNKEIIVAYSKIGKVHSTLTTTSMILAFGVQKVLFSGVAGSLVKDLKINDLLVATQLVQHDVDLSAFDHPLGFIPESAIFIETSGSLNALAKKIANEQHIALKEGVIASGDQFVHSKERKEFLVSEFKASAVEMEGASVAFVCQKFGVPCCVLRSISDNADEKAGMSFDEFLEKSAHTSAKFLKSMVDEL

HpMTAN [5] = target: T2, HpMTAN; assay type: biochemical
H. pylori J99 = experiment: Inhibition of H. pylori growth in liquid culture; assay type: cell-based, Helicobacter pylori
[6] = target: human adenosine deaminase (HsADA); conditions: cited from earlier work
[7] = substrate: Nc1ncnc2c1ncn2[C@@H]1O[C@H](CO)[C@@H](O)[C@H]1O; experiment: Enzymatic assay for HpAFLDA deaminase activity; assay type: biochemical, H. pylori strain J99; conditions: other: deamination by HpAFLDA, 50 mM HEPES pH 7.0, 25 °C
[8] = substrate: Nc1ncnc2c1ncn2[C@@H]1O[C@H](CCC(=O)c2cccc(C(=O)O)c2)[C@@H](O)[C@H]1O; experiment: Enzymatic assay for HpAFLDA deaminase activity; assay type: biochemical, H. pylori strain J99; conditions: other: deamination by HpAFLDA, 50 mM HEPES pH 7.0, 25 °C
[9] = substrate: C[C@H]1O[C@@H](n2cnc3c(N)ncnc32)[C@H](O)[C@@H]1O; experiment: Enzymatic assay for HpAFLDA deaminase activity; assay type: biochemical, H. pylori strain J99; conditions: other: deamination by HpAFLDA, 50 mM HEPES pH 7.0, 25 °C
[10] = substrate: Nc1ncnc2c1ncn2[C@@H]1O[C@H](CCC(=O)c2cccc(C(=O)O)c2)[C@@H](O)[C@H]1O; experiment: AFL and FL hydrolysis by HpMTAN; assay type: biochemical, Helicobacter pylori; conditions: other: hydrolysis by HpMTAN, 50 mM HEPES pH 7.0
[11] = deamination by HpAFLDA, 50 mM HEPES pH 7.0, 25 °C

CCCCSC[C@H]1CN(Cc2c[nH]c3c(N)ncnc23)C[C@@H]1O [BTDIA, BuT-DADMe-ImmA]
menaquinone-6 concentrations in lipid extracts (H. pylori cells [1]; BTDIA at 14 nM, p < 0.005): decreased significantly
cellular DHFL concentrations (H. pylori cells [1]; BTDIA at its half-maximal inhibitory concentration (14 nM)): Significant decreases

Nc1ncnc2c1ncn2[C@@H]1O[C@H](CSCC[C@H](N)C(=O)O)[C@@H](O)[C@H]1O [SAH, S-adenosylhomocysteine]
Km (HpAFLDA (jhp0252); [11]): 220 ± 50 µM
kcat (HpAFLDA (jhp0252); [11]): 0.12 ± 0.02 s⁻¹

CCCSC[C@H]1O[C@@H](n2cnc3c2N=CNC[C@H]3O)C[C@@H]1O [(8R)-PrT-2′d-CF, 5′-propylthio-2′-deoxycoformycin]
inhibition of HpAFLDA (in words) (HpAFLDA): showed some inhibition

CSC[C@H]1O[C@@H](n2cnc3c2N=CNC[C@H]3O)C[C@@H]1O [(8R)-MT-2′d-CF, 5′-methylthio-2′-deoxycoformycin]
inhibition of HpAFLDA activity (HpAFLDA; even at 10 μM): did not inhibit

Nc1ncnc2c1ncn2[C@@H]1O[C@H](CCC(=O)c2cccc(C(=O)O)c2)[C@@H](O)[C@H]1O [AFL, 6-Amino-6-deoxyfutalosine]
conversion of the added metabolite by live H. pylori cells (H. pylori cells [2]; 25 μM AFL): readily converted AFL to FL and adenine
effect of supplementation on cell growth (H. pylori; 200 μM AFL in the growth medium, BTDIA used to stress MK biosynthesis): did not cause a significant impact on cell growth
catalytic efficiencies for AFL deamination [3]: 4.8 × 10^6 to 7.9 × 10^5 M^−1 s^−1
fold difference of kcat/Km between AFL and adenosine (HpAFLDA (jhp0252)): 26 fold
kcat (HpAFLDA (jhp0252); [11]): 0.62 s⁻¹
hydrolysis by HpMTAN (in words) (HpMTAN [4]): capable of catalyzing only AFL hydrolysis

5′-methylthioadenosine [MTA]
catalytic efficiency of MTA hydrolysis relative to AFL hydrolysis (HpMTAN [5]): > 100 fold

O=C(O)c1cccc(C(=O)CC[C@H]2O[C@@H](n3cnc4c(=O)[nH]cnc43)[C@H](O)[C@@H]2O)c1 [FL, futalosine]
reversal of MTCF growth inhibition by supplementation (H. pylori J99; 50 μM FL with 6-100 μM MTCF, 96 h): partially reversed the growth inhibition
change of the FL concentration in live H. pylori cells (H. pylori cells [2]; 25 μM FL): no significant changes
hypoxanthine formation in live H. pylori cells (H. pylori cells [2]; 25 μM FL): no hypoxanthine was formed
effect of supplementation on cell growth (H. pylori; FL 1 to 200 μM): did not affect cell growth
hydrolysis by HpMTAN (in words) (HpMTAN [4]): not FL hydrolysis
kcat (HpMTAN [4]; hydrolysis by HpMTAN, 50 mM HEPES pH 7.0): <1e-05 s⁻¹

CSC[C@H]1O[C@@H](n2cnc3c2N=CNC[C@H]3O)[C@H](O)[C@@H]1O [(8R)-MTCF, 5′-methylthiocoformycin]
type of inhibition of HpAFLDA (HpAFLDA; second phase of inhibition after reaction for 30 min): slow-onset inhibitor
IC50 (H. pylori J99; read-out: IC50, H. pylori growth, liquid medium, 72 h, microaerophilic, 37 °C): 14 ± 1 µM

Nc1ncnc2c1ncn2[C@@H]1O[C@H](CO)[C@@H](O)[C@H]1O [adenosine]
fold difference of kcat/Km between AFL and adenosine (HpAFLDA (jhp0252)): 26 fold

OC[C@H]1O[C@@H](n2cnc3c2N=CNC[C@H]3O)[C@H](O)[C@@H]1O [(8R)-CF, Coformycin, reference compound]
Ki (HpAFLDA): > 10 µM
Ki values [6]: submicromolar

O[C@@H]1CNC=Nc2c1ncn2[C@H]1C[C@H](O)[C@@H](CSc2ccccc2)O1 [(8R)-PhT-2′d-CF, 5′-phenylthio-2′-deoxycoformycin]
inhibition of HpAFLDA (in words) (HpAFLDA): showed some inhibition

B1: HpAFLDA (jhp0252) (Helicobacter pylori J99) (protein)
chain: MQEIIGASLVFLCNEKCEVLEDYGVVFDEKIVEIGDYHNLTLKYPHLKAQFFENSVLLPAFINAHTHFEFSNNKASFDYGSFSGWLGSVLNNGGAILENCQGAIQNAIMAQLKSGVGSVGAISNHLIEVNLLKESPLNAVVFLEFLGSSYSLEKLKAFEAKFKELKDLEDQKLKAALAVHAPYSVQKDMALSVIQLAKDSQSLLSTHFLESLEELEWVENSKGWFENFYQRFLKESNFTSLYEGANDYIDMFKDTHTLFVHNQFASLEALKRIKSQVKNAFLITCPFSNRLLSGKALDLERVREAGLSVSVATDGLSSNISLSLLDELRAFLLSHNMPLLELAKIALLGATRHGAKALALNNGEIETNKRADLSVFGFNEKFTKEQAILQFLLHAKEVERLFLGGKRVI
Km [7]: 170 ± 40 µM
kcat [7]: 0.44 ± 0.06 s⁻¹
kcat/Km [7]: 2600 M⁻¹ s⁻¹
Km [8]: 9 ± 1 µM
kcat [8]: 0.62 ± 0.03 s⁻¹
kcat/Km [8]: 68000 M⁻¹ s⁻¹
kcat [9]: 1.6 ± 0.3 s⁻¹
kcat/Km [9]: 12000 M⁻¹ s⁻¹

B2: HpMTAN (Helicobacter pylori J99) (protein)
chain: MQKIGILGAMREEITPILELFGVDFEEIPLGGNVFHKGVYHNKEIIVAYSKIGKVHSTLTTTSMILAFGVQKVLFSGVAGSLVKDLKINDLLVATQLVQHDVDLSAFDHPLGFIPESAIFIETSGSLNALAKKIANEQHIALKEGVIASGDQFVHSKERKEFLVSEFKASAVEMEGASVAFVCQKFGVPCCVLRSISDNADEKAGMSFDEFLEKSAHTSAKFLKSMVDEL
Km [10]: 1.6 ± 0.3 µM
kcat [10]: 0.022 ± 0.02 s⁻¹
kcat/Km [10]: 14000 M⁻¹ s⁻¹
